Results reported in publication PMC4183726 (Journal of biomolecular screening, 2014).
Structures can show the parent of a compound that is named as a salt. Where two headings read alike, the source gives them in different places.

Columns and labels:
MBD2-MBD [1] = molecular target: T1, MBD2-MBD (Homo sapiens, UniProt Q9UBB5); assay: TR-FRET binding curves of MBD2-MBD to methylated and unmethylated DNA; details: read-out: EC50 of MBD2-MBD binding to DNA; TR-FRET assay
Summary of the method: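 His-tagged MBD2-MBD (25nM; E. coli-expressed, Ni-NTA and gel-filtration purified) in the FP binding buffer. FAM-labelled methylated or unmethylated hairpin oligo added as a dilution series, with 5 nM Tb-anti-His antibody. 1 h at 4°C with shaking. Ex 332 nm; emission 485 and 515 nm read after a 50 µsec delay over 400 µsec. No-protein 515/485 ratio subtracted; plotted against total DNA concentration and curve-fitted.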

SP-1 = SP-1 (Homo sapiens, UniProt P08047); assay: TR-FRET counter screen with transcription factor SP-1 binding to DNA; details: for inhibition of SP-1 binding to DNA (in words): TR-FRET counter screen, dose response
MBD2-MBD [2] = molecular target: T1, MBD2-MBD; details: read-out: EC50 of MBD2-MBD binding to DNA; FP assay
Summary of the method: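 His-tagged MBD2-MBD expressed in E. coli BL21 DE3 and purified by Ni-NTA and gel filtration. Protein dilution series in 10 mM Tris-HCl pH 7.4, 125 mM NaCl, 4% glycerol, 1 mM MgCl2, 0.5 mM EDTA, 0.5 mM DTT, 0.2% Tween-20. Added 10nM FAM-labelled hairpin oligo (CpG-methylated or unmethylated; annealed at 95°C, then ice). 1 h at 4°C with shaking, quadruplicate. Ex 470/em 525 nm; anisotropy plotted against protein concentration and curve-fitted.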

MBD2-MBD [3] = molecular target: T1, MBD2-MBD; assay: TR-FRET dose-response; type: binding; details: for dose-response for inhibition of MBD2-MBD binding to methylated DNA (in words): TR-FRET, dose range tested up to 20 µM
MBD2-MBD [4] = molecular target: MBD2-MBD (UniProt Q9UBB5 145-213); assay: fluorescence polarization
MBD2-MBD (UniProt Q9UBB5 145-213), sequence (Q9UBB5 145-213): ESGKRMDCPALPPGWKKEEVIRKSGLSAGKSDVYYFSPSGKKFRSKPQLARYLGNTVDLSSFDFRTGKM

T1 sequence (Q9UBB5 145-213 limits assumed): as the sequence (Q9UBB5 145-213) above
SP-1, sequence (P08047 whole entry): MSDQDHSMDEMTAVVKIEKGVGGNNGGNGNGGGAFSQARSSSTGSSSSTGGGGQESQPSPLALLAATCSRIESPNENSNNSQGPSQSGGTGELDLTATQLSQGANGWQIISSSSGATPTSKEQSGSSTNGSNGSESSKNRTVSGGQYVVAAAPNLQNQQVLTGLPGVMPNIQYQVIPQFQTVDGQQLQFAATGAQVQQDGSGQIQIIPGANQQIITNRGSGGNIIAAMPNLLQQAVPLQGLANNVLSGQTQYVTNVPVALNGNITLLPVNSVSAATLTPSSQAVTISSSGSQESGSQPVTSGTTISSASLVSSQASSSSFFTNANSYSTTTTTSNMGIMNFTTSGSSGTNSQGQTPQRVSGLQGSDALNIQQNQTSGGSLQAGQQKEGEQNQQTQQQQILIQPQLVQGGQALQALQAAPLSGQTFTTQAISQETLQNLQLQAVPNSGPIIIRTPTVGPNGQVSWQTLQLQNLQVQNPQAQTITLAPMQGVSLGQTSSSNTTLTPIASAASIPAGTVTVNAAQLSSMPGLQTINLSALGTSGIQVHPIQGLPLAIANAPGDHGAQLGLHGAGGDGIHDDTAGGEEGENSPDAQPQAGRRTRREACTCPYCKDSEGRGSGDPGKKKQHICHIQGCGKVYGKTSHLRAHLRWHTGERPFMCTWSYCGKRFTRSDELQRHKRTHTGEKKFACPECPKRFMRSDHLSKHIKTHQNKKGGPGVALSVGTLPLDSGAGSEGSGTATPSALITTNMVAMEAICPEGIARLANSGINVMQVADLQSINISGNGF

Molecule	IC50 (MBD2-MBD [3])	dose-response for inhibition of MBD2-MBD binding to methylated DNA (in words) (MBD2-MBD [3])	inhibition of SP-1 binding to DNA (in words) (SP-1)	other results
unmethylated DNA: FAM-labeled hairpin oligonucleotide 5′-ATGCTCGTAGCACTTTTGTGCTACGAGCAT-3′ (unmethylated) (DNA, backbone not given here; FAM label, hairpin)				EC50 (MBD2-MBD [1]): > 1000 nM; EC50 (SP-1; read-out: EC50 of SP-1 binding to DNA, TR-FRET assay, binding curve): 22 nM; EC50 (MBD2-MBD [2]): > 1000 nM
CC(=O)[C@]1(O)Cc2c(O)c3c(c(O)c2[C@@H](O[C@H]2C[C@H](N)[C@H](O)[C@H](C)O2)C1)C(=O)c1ccccc1C3=O [Idarubicin]	196 nM	showed a sigmoidal dose-response	prevented binding of SP1 to DNA with similar potency	IC50 (SP-1): 580 nM
CCN(CC)CCOCCOC(=O)C1(c2ccccc2)CCCC1 [Carbetapentane citrate]		failed to show appreciable inhibition		
O=C1c2c(O)ccc(O)c2C(=O)c2c(NCCNCCO)ccc(NCCNCCO)c21 [Mitoxantrone]	94 nM	showed a sigmoidal dose-response	prevented binding of SP1 to DNA with similar potency	IC50 (SP-1): 314 nM
CN(N=O)c1cc(O)ccc1O [Dephostatin]		failed to show appreciable inhibition		
NC(Cc1cc(O)c(O)cc1O)C(=O)O (racemic) [6-Hydroxy-DL-DOPA]		failed to show appreciable inhibition		
CN(N=O)c1ccc(O)c(O)c1 [Me-3,4-dephostatin]		failed to show appreciable inhibition		
N[C@H](C(=O)O)[C@H]1C[C@@H]1C(=O)O [(2S,1S,2S)-2-(carboxycyclopropyl)glycine]		failed to show appreciable inhibition		
O=C(O)C1=CC(=C(c2ccc(O)c(C(=O)O)c2)c2ccc(O)c(C(=O)O)c2)C=CC1=O [Aurintricarboxylic acid]	2.7 nM	showed a sigmoidal dose-response	prevented binding of SP1 to DNA with similar potency	
ATGCTCGTAGCACTTTTGTGCTACGAGCAT (structured_DNA, 5-methyl-C at C6 and C24 (printed Cme)) [methylated hairpin FAM]				apparent K (half saturation) (MBD2-MBD [4]): 42.7 nM
